Active and inactive are the calls of the source.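 How the source made its calls, unless noted: active means visually confirmed hit in the image check and inhibition above 20%; inconclusive means visually confirmed hit but inhibition not above 20%; inactive means no visual hit in the image check.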
What was measured:
[1] = inhibitors of TNFa-induced NFkB p65 translocation, primary screen, imaging, HUVEC, MLSMR starter and 10KST1 sets (AID 438;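 active means inhibition above 20% together with a positive visual image hit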;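 further: compound added about 3h40 before a 20 min TNFalpha stimulation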;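 on inhibition: signal is the nuclear over cytoplasmic p65 intensity ratio per well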); conditions: HUVEC TNFa-induced p65 nuclear translocation; cell count: measured here: nuclei count (cytotoxicity indicator), at 2.08 µM; inhibition: at 2 µM, stronger effect = higher value, 0% TNFa-plus-vehicle, 100% no-TNFa wells
[2] = reduction of polyQ htt aggregates in cells – imaging, exon1htt(103Q)mCFP cells, high-content imaging, primary screen (AID 483;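 active means visual image review flags a hit and inhibition of aggregation exceeds 20%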;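 further: compound exposure lasted 3 days before fixation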;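 on nuclei count: percent of the per-plate median nuclei count of sample wells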); conditions: exon1htt(103Q)mCFP cell line, aggregate imaging, at 2 µM; inhibition of aggregation: stronger effect = higher value; nuclei count: measured here: cell count, toxicity
[3] = endothelial E-selectin expression blockers – imaging, HUVEC, immunofluorescence, MLSMR starter and 10KST1 sets, primary screen (AID 487); conditions: HUVEC TNFalpha-induced E-selectin immunofluorescence imaging, at 2 µM; inhibition: stronger effect = higher value; nuclei count: measured here: cell number, toxicity;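 on inhibition: signal is fraction of cell area covered by stained E-selectin grains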;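 on nuclei count: 100% = median nuclei count of all wells on the same plate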
[4] = biological target: Voltage-gated potassium channel subunit beta-2 (Rattus norvegicus) (UniProt P62483); test: inhibitors of rat Kvbeta2 reductase activity – biochemical, NADPH fluorescence, primary screen (AID 622;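 active means fluorescence slope higher than the sample average by over 3 SD, cut at about -0.22 in these data, passing the limit was not always enough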;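 further: slope of raw intensity against log time taken from 70 to 1610 s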); conditions: recombinant KvBeta, 4-cyanobenzaldehyde reduction, at 10 µM, stronger effect = higher value
[5] = biological target: Voltage-gated potassium channel subunit beta-2 (Rattus norvegicus) (UniProt P62483); test: enhancers of rat Kvbeta2 NADPH turnover – biochemical, NADPH fluorescence, primary screen (AID 623;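 active means NADPH fluorescence slope more negative than the mean of all samples by about 3 SD, 99.7% confidence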;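 further: fluorescence intensity change per second fitted from 20 to 320 s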); conditions: Recombinant KvBeta, NADPH fluorescence decrease slope, 10 min; at 10 µM; stronger effect = lower value
[6] = biological target: Muscarinic acetylcholine receptor M4 (Homo sapiens) (UniProt P08173); test: M4-linked GIRK flux change, two-sided – cell-based, HEK293 M4/GIRK, thallium flux, BTC-AM, M4 allosteric agonist project, primary screen (AID 625;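 active means fluorescence slope after compound addition differing from the mean of all tested samples at 99.7% confidence, mostly higher but some lower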;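 further: thallium influx through GIRK channels coupled to M4 in HEK293 cells with BTC-AM dye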); conditions: at 10 µM, actives lie on both sides
How it was run: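 Material: M4/GIRK1/GIRK2 stable HEK293 cell line. Medium: pH 7.3 thallium assay buffer. Dosing: single compound concentration, 10 µM final. Schedule: 1 h dye loading, 2 min kinetic read. Measured by: kinetic fluorescence with BTC-AM dye. Read-out: post-addition slope, 15–24 s, of baseline-normalized fluorescence. Benchmarks: carbachol and DMSO controls.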

[7] = blockers of RIG-like receptor reporter activation – cell-based, Sendai virus stimulus, luciferase, 10K MLSCN set, TLR/RLR signaling modifier project, primary screen (AID 602276;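 active means inhibition at or above 50% at 10 µM; inactive means inhibition below 50%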;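 further: firefly luciferase from ISG56 promoter only with Renilla not read in this screen; 0% = Sendai virus plus DMSO and 100% = medium plus DMSO without virus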); conditions: HEK293 RL24 IRF3 luciferase reporter, at 10 µM, stronger effect = higher value
[8] = TLR3 IRF3 reporter activation blockers – cell-based, poly I:C stimulus, luciferase, 10K MLSCN set, primary screen (AID 602277;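 active means inhibition of the reporter signal at or above 50%; inactive means inhibition below 50%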); conditions: HEK293-TLR3 RL24 IRF3 luciferase reporter, at 10 µM, stronger effect = higher value

Muscarinic acetylcholine receptor M4 (Homo sapiens), sequence (P08173 whole entry, looked up): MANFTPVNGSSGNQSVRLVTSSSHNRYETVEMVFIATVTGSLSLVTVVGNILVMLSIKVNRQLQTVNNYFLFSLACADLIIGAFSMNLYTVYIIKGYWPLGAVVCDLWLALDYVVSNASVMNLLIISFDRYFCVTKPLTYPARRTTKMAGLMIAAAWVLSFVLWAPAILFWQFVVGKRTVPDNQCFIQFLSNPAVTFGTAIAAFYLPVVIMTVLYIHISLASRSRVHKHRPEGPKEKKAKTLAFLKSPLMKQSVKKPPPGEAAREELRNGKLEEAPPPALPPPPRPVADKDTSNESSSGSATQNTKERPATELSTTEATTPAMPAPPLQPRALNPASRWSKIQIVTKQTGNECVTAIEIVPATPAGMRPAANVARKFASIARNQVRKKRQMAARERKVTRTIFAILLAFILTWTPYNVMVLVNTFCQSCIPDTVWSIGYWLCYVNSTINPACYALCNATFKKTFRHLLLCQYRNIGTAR
Voltage-gated potassium channel subunit beta-2 (Rattus norvegicus), sequence (P62483 whole entry, looked up): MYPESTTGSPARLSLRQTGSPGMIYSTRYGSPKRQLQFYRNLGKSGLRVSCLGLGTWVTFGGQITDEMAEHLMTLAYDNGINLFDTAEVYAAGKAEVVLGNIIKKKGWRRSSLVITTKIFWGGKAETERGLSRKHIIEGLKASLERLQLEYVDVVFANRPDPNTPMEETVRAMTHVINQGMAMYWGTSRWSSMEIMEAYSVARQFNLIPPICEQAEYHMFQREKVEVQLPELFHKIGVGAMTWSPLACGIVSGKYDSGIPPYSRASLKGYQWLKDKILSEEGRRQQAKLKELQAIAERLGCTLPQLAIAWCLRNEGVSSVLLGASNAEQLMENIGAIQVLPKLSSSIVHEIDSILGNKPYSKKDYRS

SMILES: CCOC(=O)N1CCC(NC(=O)c2ccc3nc(N4CCOCC4)sc3c2)CC1
- cell count [1]: 585
- inhibition [1]: 2.2% (inactive)
- inhibition of aggregation [2]: 0% (inactive)
- nuclei count [2]: 112%
- inhibition [3]: 36% (inactive)
- nuclei count [3]: 90.8%
- fluorescence slope [4]: -0.591 (inactive)
- NADPH fluorescence slope [5]: 1.8e-05 (inactive)
- fluorescence slope [6]: 0.00698 (inactive)
- inhibition [7]: 12.9% (inactive)
- inhibition [8]: 12.3% (inactive)

SMILES: COCCn1c(SCC(=O)c2ccccc2)nc2c(c1=O)SC(C)C2 (stereo not given)
- cell count [1]: 232
- inhibition [1]: 7.3% (inactive)
- inhibition of aggregation [2]: -6.9% (inactive)
- nuclei count [2]: 101%
- inhibition [3]: -17.9% (inactive)
- nuclei count [3]: 99.1%
- fluorescence slope [4]: -0.45 (inactive)
- NADPH fluorescence slope [5]: -0.000101 (inactive)
- fluorescence slope [6]: 0.00738 (inactive)
- inhibition [7]: 1.47% (inactive)
- inhibition [8]: 7.51% (inactive)

SMILES: CCN1CCN(C(=O)c2ccc3c(=O)n(C4CCCC4)c(=S)[nH]c3c2)CC1
- cell count [1]: 507
- inhibition [1]: -4.3% (inactive)
- inhibition of aggregation [2]: 8.5% (inactive)
- nuclei count [2]: 82.3%
- inhibition [3]: -19.6% (inactive)
- nuclei count [3]: 111%
- fluorescence slope [4]: -0.517 (inactive)
- NADPH fluorescence slope [5]: 6.6e-05 (inactive)
- fluorescence slope [6]: 0.00572 (inactive)
- inhibition [7]: -15.8% (inactive)
- inhibition [8]: -6.81% (inactive)

SMILES: Nc1c(C2=NCCO2)nnn1Cc1ccccc1
- cell count [1]: 612
- inhibition [1]: 4.2% (inactive)
- inhibition of aggregation [2]: 19.4% (inactive)
- nuclei count [2]: 79.3%
- inhibition [3]: -130% (inactive)
- nuclei count [3]: 149%
- fluorescence slope [4]: -0.597 (inactive)
- NADPH fluorescence slope [5]: -4.6e-05 (inactive)
- fluorescence slope [6]: 0.00414 (inactive)
- inhibition [7]: 19.1% (inactive)
- inhibition [8]: 19.1% (inactive)

SMILES: COc1ccc(-c2noc(-c3cc(Cl)ccc3Cl)n2)cc1OC
- cell count [1]: 686
- inhibition [1]: -10.5% (inactive)
- inhibition of aggregation [2]: -10.9% (inactive)
- nuclei count [2]: 104%
- inhibition [3]: 14.6% (inactive)
- nuclei count [3]: 86.8%
- fluorescence slope [4]: -0.526 (inactive)
- NADPH fluorescence slope [5]: -2.2e-05 (inactive)
- fluorescence slope [6]: 0.00828 (inactive)
- inhibition [7]: 0.153% (inactive)
- inhibition [8]: -15.5% (inactive)

SMILES: O=C1CCCC2=C1C(c1ccsc1)CC(=O)N2c1ccccc1 (stereo not given)
- cell count [1]: 550
- inhibition [1]: -11.1% (inactive)
- inhibition of aggregation [2]: -6.3% (inactive)
- nuclei count [2]: 100%
- inhibition [3]: -88.5% (inactive)
- nuclei count [3]: 95.1%
- fluorescence slope [4]: -0.422 (inactive)
- NADPH fluorescence slope [5]: -0.000362 (inactive)
- fluorescence slope [6]: 0.00622 (inactive)
- inhibition [7]: 15.9% (inactive)
- inhibition [8]: 19.3% (inactive)

SMILES: CCn1c(SCC(=O)Nc2nnc(C)s2)nnc1-c1ccncc1
- cell count [1]: 554
- inhibition [1]: -17.9% (inactive)
- inhibition of aggregation [2]: 25.6% (inactive)
- nuclei count [2]: 92.8%
- inhibition [3]: -53.1% (inactive)
- nuclei count [3]: 114%
- fluorescence slope [4]: -0.301 (inactive)
- NADPH fluorescence slope [5]: -5.1e-05 (inactive)
- fluorescence slope [6]: 0.00811 (inactive)
- inhibition [7]: 15.2% (inactive)
- inhibition [8]: 0.883% (inactive)

SMILES: Cc1nc2nc(SCC(=O)NCc3ccco3)nn2c(C)c1Cc1ccccc1
- cell count [1]: 457
- inhibition [1]: 1.4% (inactive)
- inhibition of aggregation [2]: -6.7% (inactive)
- nuclei count [2]: 112%
- inhibition [3]: -10.5% (inactive)
- nuclei count [3]: 126%
- fluorescence slope [4]: -0.353 (inactive)
- NADPH fluorescence slope [5]: -2.9e-05 (inactive)
- fluorescence slope [6]: 0.0066 (inactive)
- inhibition [7]: -7.73% (inactive)
- inhibition [8]: 0.532% (inactive)

SMILES: O=c1oc2ccccc2c(N2CCCCC2)c1CN1CCCCC1
- cell count [1]: 731
- inhibition [1]: -5.4% (inactive)
- inhibition of aggregation [2]: -7.2% (inactive)
- nuclei count [2]: 108%
- inhibition [3]: 25.6% (inactive)
- nuclei count [3]: 104%
- fluorescence slope [4]: -0.549 (inactive)
- NADPH fluorescence slope [5]: -6.2e-05 (inactive)
- fluorescence slope [6]: 0.00538 (inactive)
- inhibition [7]: -13.6% (inactive)
- inhibition [8]: -1.22% (inactive)

SMILES: COC(=O)c1cccc(S(=O)(=O)N2CCN(c3nc4ccccc4s3)CC2)c1
- cell count [1]: 299
- inhibition [1]: -5% (inactive)
- inhibition of aggregation [2]: 6.2% (inactive)
- nuclei count [2]: 96.3%
- inhibition [3]: -24.1% (inactive)
- nuclei count [3]: 80.7%
- fluorescence slope [4]: -0.539 (inactive)
- NADPH fluorescence slope [5]: 1.2e-05 (inactive)
- fluorescence slope [6]: 0.00622 (inactive)
- inhibition [7]: 1.3% (inactive)
- inhibition [8]: 8.61% (inactive)

SMILES: Cc1c(/C(O)=C2/C(=O)C(=O)N(CCN3CCOCC3)C2c2cccs2)cnn1-c1ccccc1 (stereo not given)
- cell count [1]: 566
- inhibition [1]: 13.4% (inactive)
- inhibition of aggregation [2]: -5% (inactive)
- nuclei count [2]: 103%
- inhibition [3]: 21.8% (inactive)
- nuclei count [3]: 97.7%
- fluorescence slope [4]: -0.502 (inactive)
- NADPH fluorescence slope [5]: -0.000209 (inactive)
- fluorescence slope [6]: 0.00361 (inactive)
- inhibition [7]: 2.43% (inactive)
- inhibition [8]: 21.8% (inactive)

SMILES: CCOC(=O)CCC(=O)Nc1ccc(S(=O)(=O)N2CCCC2)cc1
- cell count [1]: 720
- inhibition [1]: -3% (inactive)
- inhibition of aggregation [2]: 3.2% (inactive)
- nuclei count [2]: 98.3%
- inhibition [3]: -15.9% (inactive)
- nuclei count [3]: 126%
- fluorescence slope [4]: -0.468 (inactive)
- NADPH fluorescence slope [5]: 2.8e-05 (inactive)
- fluorescence slope [6]: 0.00707 (inactive)
- inhibition [7]: -1.78% (inactive)
- inhibition [8]: 100% (active)

SMILES: CCCCn1c(CN2CCN(CCO)CC2)nc2ccccc21
- cell count [1]: 611
- inhibition [1]: 6.2% (inactive)
- inhibition of aggregation [2]: -17.9% (inactive)
- nuclei count [2]: 112%
- inhibition [3]: 44.3% (inactive)
- nuclei count [3]: 84.5%
- fluorescence slope [4]: -0.468 (inactive)
- NADPH fluorescence slope [5]: -0.000309 (inactive)
- fluorescence slope [6]: 0.00452 (inactive)
- inhibition [7]: 2.03% (inactive)
- inhibition [8]: 19.1% (inactive)

SMILES: Cc1ccc(-c2noc(C3CCCN(C(=O)c4ccc(F)cc4F)C3)n2)cc1 (stereo not given)
- cell count [1]: 753
- inhibition [1]: -11.3% (inactive)
- inhibition of aggregation [2]: 1.1% (inactive)
- nuclei count [2]: 58.6%
- inhibition [3]: -21.5% (inactive)
- nuclei count [3]: 124%
- fluorescence slope [4]: -0.274 (inactive)
- NADPH fluorescence slope [5]: -6.5e-06 (inactive)
- fluorescence slope [6]: 0.00592 (inactive)
- inhibition [7]: -9.91% (inactive)
- inhibition [8]: -43.3% (inactive)

SMILES: COc1ccc(OC(C)C(=O)N2CC(C)OC(C)C2)cc1 (stereo not given)
- cell count [1]: 436
- inhibition [1]: 12.2% (inactive)
- inhibition of aggregation [2]: -4.6% (inactive)
- nuclei count [2]: 97.2%
- inhibition [3]: -7.5% (inactive)
- nuclei count [3]: 120%
- fluorescence slope [4]: -0.566 (inactive)
- NADPH fluorescence slope [5]: 1.5e-06 (inactive)
- fluorescence slope [6]: 0.00556 (inactive)
- inhibition [7]: 14.1% (inactive)
- inhibition [8]: 30.8% (inactive)

SMILES: CSc1nnc2n(CCc3ccccc3)c(=O)c3c4c(sc3n12)CCCC4
- cell count [1]: 295
- inhibition [1]: -21.3% (inactive)
- inhibition of aggregation [2]: -2.1% (inactive)
- nuclei count [2]: 106%
- inhibition [3]: -22% (inactive)
- nuclei count [3]: 112%
- fluorescence slope [4]: -0.476 (inactive)
- NADPH fluorescence slope [5]: -2.9e-05 (inactive)
- fluorescence slope [6]: 0.00521 (inactive)
- inhibition [7]: 7.14% (inactive)
- inhibition [8]: -1.7% (inactive)

SMILES: CC1CCN(S(=O)(=O)c2ccc(NC(=O)CSc3nnnn3C)cc2)CC1
- cell count [1]: 289
- inhibition [1]: -5.4% (inactive)
- inhibition of aggregation [2]: -4.7% (inactive)
- nuclei count [2]: 107%
- inhibition [3]: -1.6% (inactive)
- nuclei count [3]: 91.8%
- fluorescence slope [4]: -0.411 (inactive)
- NADPH fluorescence slope [5]: -3.1e-05 (inactive)
- fluorescence slope [6]: 0.00682 (inactive)
- inhibition [7]: 10.9% (inactive)
- inhibition [8]: 20.7% (inactive)

SMILES: CC(C)(C)N=C1NC(=NC(C)(C)C)c2ccccc21
- cell count [1]: 716
- inhibition [1]: 2.3% (inactive)
- inhibition of aggregation [2]: -5.7% (inactive)
- nuclei count [2]: 106%
- inhibition [3]: -18.9% (inactive)
- nuclei count [3]: 107%
- fluorescence slope [4]: -0.525 (inactive)
- NADPH fluorescence slope [5]: -7.9e-06 (inactive)
- fluorescence slope [6]: 0.00395 (inactive)
- inhibition [7]: 5.9% (inactive)
- inhibition [8]: 5.38% (inactive)

SMILES: O=C(COc1ccccc1Cl)OCC(=O)N1CCN(S(=O)(=O)c2ccccc2)CC1
- cell count [1]: 270
- inhibition [1]: 2.6% (inactive)
- inhibition of aggregation [2]: -0.5% (inactive)
- nuclei count [2]: 107%
- inhibition [3]: -107% (inactive)
- nuclei count [3]: 119%
- fluorescence slope [4]: -0.438 (inactive)
- NADPH fluorescence slope [5]: 7.9e-05 (inactive)
- fluorescence slope [6]: 0.00565 (inactive)
- inhibition [7]: 16.4% (inactive)
- inhibition [8]: 21% (inactive)

SMILES: CC(C)OP(=O)(c1ccc(N(C)C)cc1)C(O)c1ccccc1F (stereo not given)
- cell count [1]: 720
- inhibition [1]: -7.2% (inactive)
- inhibition of aggregation [2]: 12.5% (inactive)
- nuclei count [2]: 117%
- inhibition [3]: -14.7% (inactive)
- nuclei count [3]: 117%
- fluorescence slope [4]: -0.541 (inactive)
- NADPH fluorescence slope [5]: -5.1e-05 (inactive)
- fluorescence slope [6]: 0.00489 (inactive)
- inhibition [7]: 11.8% (inactive)
- inhibition [8]: 22.5% (inactive)

— PubChem BioAssay
